According to ChEMBL document CHEMBL4689842, “EUbOPEN Chemogenomics Library wave 1” (2021):

What was measured:
[1] = tested on: HEK-293T; assay: Multiplex assay against HEK293T; assay type: toxicity, cell-based; settings: human;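 on Population Tubulin-Different-Phenotype (%): share of the cells with healthy nuclei that show this phenotype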
In short: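 Phenotypes for tubulin, mitochondrial mass and membrane permeability are expressed as per cents of healthy-nucleus cells. Cells were stained live at seeding with Hoechst33342, BioTracker Green Microtubule Cytoskeleton Dye, MitoTracker Red and Annexin V Alexa Fluor 680, then imaged after compound addition on a CQ1 microscope at 37°C and 5% CO2. Machine-learning gating in CellPathfinder separated Hoechst high-intensity objects from normal cells, divided normal cells by nuclear state (healthy, pyknosed, fragmented) and divided pyknosed cells into mitotic or apoptotic.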

[2] = tested on: Fibroblast; assay: Incucyte cell viability with human fibroblast; assay type: toxicity, cell-based; settings: 10 µM, compound concentration 10 uM; further: filed as whole numbers so only -1 and 0 and 1 occur
[3] = 12 h, 1 µM, compound concentration 1 uM, replicate 1
[4] = 12 h, 1 µM, compound concentration 1 uM, replicate 2
[5] = 12 h, 10 µM, compound concentration 10 uM, replicate 1
[6] = 12 h, 10 µM, compound concentration 10 uM, replicate 2
[7] = 24 h, 1 µM, compound concentration 1 uM, replicate 1
[8] = 24 h, 1 µM, compound concentration 1 uM, replicate 2
[9] = 24 h, 10 µM, compound concentration 10 uM, replicate 1
[10] = 24 h, 10 µM, compound concentration 10 uM, replicate 2
[11] = 48 h, 1 µM, compound concentration 1 uM, replicate 1
[12] = 48 h, 1 µM, compound concentration 1 uM, replicate 2
[13] = 48 h, 10 µM, compound concentration 10 uM, replicate 1
[14] = 48 h, 10 µM, compound concentration 10 uM, replicate 2

CCn1c(-c2nonc2N)nc2cnc(Oc3cccc(NC(=O)c4ccc(OCCN5CCOCC5)cc4)c3)cc21 [GSK-269962A]
Population Apoptotic (%) [1, 3]: 44%
Population Fragmented Nuclei (%) [1, 3]: 14%
Population Healthy Nuclei (%) [1, 3]: 26%
Population Hoechst High Intensity Objects (%) [1, 3]: 17%
Population Membrane Permeable-Phenotype (%) [1, 3]: 3%
Population Mitochondria Different-Phenotype (%) [1, 3]: 75%
Population Mitotic Cells (%) [1, 3]: 55%
Population Normal (%) [1, 3]: 82%
Population Pyknosed Nuclei (%) [1, 3]: 58%
Population Tubulin-Different-Phenotype (%) [1, 3]: 55%
Total Cell Count [1, 3]: 262
Population Apoptotic (%) [1, 4]: 12%
Population Fragmented Nuclei (%) [1, 4]: 8%
Population Healthy Nuclei (%) [1, 4]: 44%
Population Hoechst High Intensity Objects (%) [1, 4]: 6%
Population Membrane Permeable-Phenotype (%) [1, 4]: 5%
Population Mitochondria Different-Phenotype (%) [1, 4]: 21%
Population Mitotic Cells (%) [1, 4]: 87%
Population Normal (%) [1, 4]: 93%
Population Pyknosed Nuclei (%) [1, 4]: 46%
Population Tubulin-Different-Phenotype (%) [1, 4]: 21%
Total Cell Count [1, 4]: 251
Population Apoptotic (%) [1, 5]: 61%
Population Fragmented Nuclei (%) [1, 5]: 7%
Population Healthy Nuclei (%) [1, 5]: 20%
Population Hoechst High Intensity Objects (%) [1, 5]: 12%
Population Membrane Permeable-Phenotype (%) [1, 5]: 1%
Population Mitochondria Different-Phenotype (%) [1, 5]: 98%
Population Mitotic Cells (%) [1, 5]: 38%
Population Normal (%) [1, 5]: 87%
Population Pyknosed Nuclei (%) [1, 5]: 72%
Population Tubulin-Different-Phenotype (%) [1, 5]: 100%
Total Cell Count [1, 5]: 284
Population Apoptotic (%) [1, 6]: 54%
Population Fragmented Nuclei (%) [1, 6]: 4%
Population Healthy Nuclei (%) [1, 6]: 13%
Population Hoechst High Intensity Objects (%) [1, 6]: 7%
Population Membrane Permeable-Phenotype (%) [1, 6]: 0%
Population Mitochondria Different-Phenotype (%) [1, 6]: 100%
Population Mitotic Cells (%) [1, 6]: 45%
Population Normal (%) [1, 6]: 92%
Population Pyknosed Nuclei (%) [1, 6]: 81%
Total Cell Count [1, 6]: 186
Population Apoptotic (%) [1, 7]: 56%
Population Fragmented Nuclei (%) [1, 7]: 18%
Population Healthy Nuclei (%) [1, 7]: 30%
Population Hoechst High Intensity Objects (%) [1, 7]: 16%
Population Membrane Permeable-Phenotype (%) [1, 7]: 1%
Population Mitochondria Different-Phenotype (%) [1, 7]: 75%
Population Mitotic Cells (%) [1, 7]: 43%
Population Normal (%) [1, 7]: 83%
Population Pyknosed Nuclei (%) [1, 7]: 51%
Population Tubulin-Different-Phenotype (%) [1, 7]: 43%
Total Cell Count [1, 7]: 254
Population Apoptotic (%) [1, 8]: 11%
Population Fragmented Nuclei (%) [1, 8]: 12%
Population Healthy Nuclei (%) [1, 8]: 61%
Population Hoechst High Intensity Objects (%) [1, 8]: 3%
Population Membrane Permeable-Phenotype (%) [1, 8]: 4%
Population Mitochondria Different-Phenotype (%) [1, 8]: 17%
Population Mitotic Cells (%) [1, 8]: 88%
Population Normal (%) [1, 8]: 96%
Population Pyknosed Nuclei (%) [1, 8]: 26%
Population Tubulin-Different-Phenotype (%) [1, 8]: 31%
Total Cell Count [1, 8]: 267
Population Apoptotic (%) [1, 9]: 74%
Population Fragmented Nuclei (%) [1, 9]: 12%
Population Healthy Nuclei (%) [1, 9]: 31%
Population Hoechst High Intensity Objects (%) [1, 9]: 12%
Population Membrane Permeable-Phenotype (%) [1, 9]: 4%
Population Mitochondria Different-Phenotype (%) [1, 9]: 96%
Population Mitotic Cells (%) [1, 9]: 25%
Population Normal (%) [1, 9]: 87%
Population Pyknosed Nuclei (%) [1, 9]: 56%
Population Tubulin-Different-Phenotype (%) [1, 9]: 98%
Total Cell Count [1, 9]: 276
Population Apoptotic (%) [1, 10]: 72%
Population Fragmented Nuclei (%) [1, 10]: 6%
Population Healthy Nuclei (%) [1, 10]: 22%
Population Hoechst High Intensity Objects (%) [1, 10]: 6%
Population Membrane Permeable-Phenotype (%) [1, 10]: 5%
Population Mitochondria Different-Phenotype (%) [1, 10]: 87%
Population Mitotic Cells (%) [1, 10]: 28%
Population Normal (%) [1, 10]: 93%
Population Pyknosed Nuclei (%) [1, 10]: 70%
Population Tubulin-Different-Phenotype (%) [1, 10]: 97%
Total Cell Count [1, 10]: 189
Population Apoptotic (%) [1, 11]: 56%
Population Fragmented Nuclei (%) [1, 11]: 18%
Population Healthy Nuclei (%) [1, 11]: 23%
Population Hoechst High Intensity Objects (%) [1, 11]: 19%
Population Membrane Permeable-Phenotype (%) [1, 11]: 4%
Population Mitochondria Different-Phenotype (%) [1, 11]: 54%
Population Mitotic Cells (%) [1, 11]: 43%
Population Normal (%) [1, 11]: 80%
Population Pyknosed Nuclei (%) [1, 11]: 58%
Population Tubulin-Different-Phenotype (%) [1, 11]: 45%
Total Cell Count [1, 11]: 255
Population Apoptotic (%) [1, 12]: 41%
Population Fragmented Nuclei (%) [1, 12]: 20%
Population Healthy Nuclei (%) [1, 12]: 66%
Population Hoechst High Intensity Objects (%) [1, 12]: 3%
Population Membrane Permeable-Phenotype (%) [1, 12]: 5%
Population Mitochondria Different-Phenotype (%) [1, 12]: 12%
Population Mitotic Cells (%) [1, 12]: 58%
Population Normal (%) [1, 12]: 96%
Population Pyknosed Nuclei (%) [1, 12]: 12%
Population Tubulin-Different-Phenotype (%) [1, 12]: 30%
Total Cell Count [1, 12]: 329
Population Apoptotic (%) [1, 13]: 80%
Population Fragmented Nuclei (%) [1, 13]: 18%
Population Healthy Nuclei (%) [1, 13]: 40%
Population Hoechst High Intensity Objects (%) [1, 13]: 11%
Population Membrane Permeable-Phenotype (%) [1, 13]: 1%
Population Mitochondria Different-Phenotype (%) [1, 13]: 97%
Population Mitotic Cells (%) [1, 13]: 19%
Population Normal (%) [1, 13]: 88%
Population Pyknosed Nuclei (%) [1, 13]: 41%
Population Tubulin-Different-Phenotype (%) [1, 13]: 97%
Total Cell Count [1, 13]: 286
Population Apoptotic (%) [1, 14]: 82%
Population Fragmented Nuclei (%) [1, 14]: 5%
Population Healthy Nuclei (%) [1, 14]: 56%
Population Hoechst High Intensity Objects (%) [1, 14]: 7%
Population Mitochondria Different-Phenotype (%) [1, 14]: 89%
Population Mitotic Cells (%) [1, 14]: 17%
Population Normal (%) [1, 14]: 92%
Population Pyknosed Nuclei (%) [1, 14]: 38%
Population Tubulin-Different-Phenotype (%) [1, 14]: 99%
Total Cell Count [1, 14]: 192
Growth Rate ([2]; 0 h, replicate number 1, timepoint 0 hours): 0
Growth Rate ([2]; 24 h, replicate number 1, timepoint 24 hours): 1
